The results in this text go back to ChEMBL document CHEMBL1156074, “Diazo transfer-click reaction route to new, lipophilic teicoplanin and ristocetin aglycon derivatives with high antibacterial and anti-influenza virus activity: an aggregation and receptor binding study” (J Med Chem, 2009).

Assay [1] deals with Influenza A virus. Description: Antiviral activity against Influenza A virus (A/Puerto Rico/8/34(H1N1)) assessed as inhibition of virus-induced cytopathic effect by cell-based assay. It counts as functional, organism-based, A/Puerto Rico/8/1934(H1N1). The gist of the method:
(§1)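 Virus-induced cytopathic effect is scored visually in infected cell cultures. EC50 is defined as the compound concentration producing 50% inhibition of the CPE. A compound is recorded as not active when there is no inhibition at the highest concentration tested or at a subtoxic concentration.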
(Damage to the host cells serves as the signal in cytopathic effect assays.)

For assay [2], the system named is Influenza A virus. Description: Antiviral activity against Influenza A virus (A/Puerto Rico/8/34(H1N1)) assessed as cell viability by cell-based MTS assay. As to conditions: A/Puerto Rico/8/1934(H1N1). The class given is functional, organism-based. The gist of the method: (§2)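 Cell-based influenza assay. The read-out is cell viability by the colorimetric formazan-based MTS assay. EC50 is the concentration giving 50% inhibition of the virus-induced cytopathic effect.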
(In general: Tetrazolium assays rely on reduction of a dye to a coloured formazan, in cell work by metabolically active cells.)

For assay [3], the system named is H3N2 subtype. Description: Antiviral activity against Influenza A virus (A/Hong Kong/7/87(H3N2)) assessed as inhibition of virus-induced cytopathic effect by cell-based assay. As to conditions: A/Hong Kong/7/1987(H3N2). The class given is functional, organism-based. The gist of the method:
as §1

Assay [4] has as its system H3N2 subtype. Description: Antiviral activity against Influenza A virus (A/Hong Kong/7/87(H3N2)) assessed as cell viability by cell-based MTS assay. It counts as functional, organism-based. As to conditions: A/Hong Kong/7/1987(H3N2). The gist of the method:
as §2

Assay [5] deals with Influenza B virus. Put plainly: Antiviral activity against Influenza B virus (B/Hong Kong/5/72) assessed as inhibition of virus-induced cytopathic effect at highest concentration by cell-based assay. It counts as functional. The conditions noted are these: B/Hong Kong/05/1972. The gist of the method: as §1
In assay [6] the test system is Influenza B virus. Description: Antiviral activity against Influenza B virus (B/Hong Kong/5/72) assessed as cell viability at subtoxic concentration by cell-based MTS assay. As to conditions: B/Hong Kong/05/1972. The class given is functional.
Assay [7] has as its system Enterococcus. Description: Antibacterial activity against vancomycin and teicoplanin-resistant Enterococcus harboring vanA resistance gene. The class given is functional.
Assay [8] has as its system Influenza B virus. Put plainly: Antiviral activity against Influenza B virus (B/Hong Kong/5/72) assessed as inhibition of virus-induced cytopathic effect by cell-based assay. The class given is functional. As to conditions: B/Hong Kong/05/1972. The method in brief:
as §1

Assay [9] has as its system Influenza B virus. Description: Antiviral activity against Influenza B virus (B/Hong Kong/5/72) assessed as cell viability by cell-based MTS assay. It counts as functional. As to conditions: B/Hong Kong/05/1972. The gist of the method: as §2
Assay [10] relates to Enterococcus faecalis. Put plainly: Antibacterial activity against vancomycin and teicoplanin-resistant Enterococcus faecalis 15376 harboring vanA gene after 18 hrs by broth microdilution method. It counts as functional. As to conditions: Enterococcus faecalis, 15376, 18 h. (In general: Dilution methods test growth across graded concentrations, often in twofold steps.)
Assay [11] deals with Enterococcus faecalis. Put plainly: Bactericidal activity against vancomycin and teicoplanin-resistant Enterococcus faecalis 15376 harboring vanA gene after overnight incubation. It counts as functional.
In assay [12] the test system is Influenza A virus. Put plainly: Antiviral activity against Influenza A virus (A/Puerto Rico/8/34(H1N1)) assessed as inhibition of virus-induced cytopathic effect at highest concentration by cell-based assay. The class given is functional, organism-based. The conditions noted are these: A/Puerto Rico/8/1934(H1N1). The gist of the method:
as §1

The test system of assay [13] is Influenza A virus. Description: Antiviral activity against Influenza A virus (A/Puerto Rico/8/34(H1N1)) assessed as cell viability at subtoxic concentration by cell-based MTS assay. As to conditions: A/Puerto Rico/8/1934(H1N1). The class given is functional, organism-based.
Assay [14] deals with H3N2 subtype. Put plainly: Antiviral activity against Influenza A virus (A/Hong Kong/7/87(H3N2)) assessed as inhibition of virus-induced cytopathic effect at highest concentration by cell-based assay. The class given is functional, organism-based. As to conditions: A/Hong Kong/7/1987(H3N2). The method in brief: as §1
Assay [15] has as its system H3N2 subtype. Put plainly: Antiviral activity against Influenza A virus (A/Hong Kong/7/87(H3N2)) assessed as cell viability at subtoxic concentration by cell-based MTS assay. The class given is functional, organism-based. The conditions noted are these: A/Hong Kong/7/1987(H3N2).
The subject of assay [16] is Bacillus subtilis. Description: Antibacterial activity against Bacillus subtilis ATCC 6633 after 18 hrs by broth microdilution method. The class given is functional. As to conditions: ATCC 6633, 18 h.
Assay [17] relates to Bacillus subtilis. Put plainly: Bactericidal activity against Bacillus subtilis ATCC 6633 after overnight incubation. The class given is functional.
For assay [18], the system named is Staphylococcus aureus. Put plainly: Antibacterial activity against methicillin-sensitive Staphylococcus aureus ATCC 33591 after 18 hrs by broth microdilution method. It counts as functional. The conditions noted are these: ATCC 33591, 18 h.
Assay [19] deals with Staphylococcus aureus. Description: Bactericidal activity against methicillin-sensitive Staphylococcus aureus ATCC 33591 after overnight incubation. The class given is functional.
The subject of assay [20] is Staphylococcus aureus. Description: Antibacterial activity against methicillin-sensitive Staphylococcus aureus ATCC 29213 after 18 hrs by broth microdilution method. It counts as functional. As to conditions: ATCC 29213, 18 h.
Assay [21] deals with Staphylococcus aureus. Description: Bactericidal activity against methicillin-sensitive Staphylococcus aureus ATCC 29213 after overnight incubation. The class given is functional.
Assay [22] has as its system Staphylococcus epidermidis. Put plainly: Antibacterial activity against biofilm of Staphylococcus epidermidis ATCC 35984 after 18 hrs by broth microdilution method. It counts as functional. The conditions noted are these: RP62A.
The test system of assay [23] is Staphylococcus epidermidis. Description: Bactericidal activity against biofilm of Staphylococcus epidermidis ATCC 35984 after overnight incubation. The class given is functional. The conditions noted are these: RP62A.
The subject of assay [24] is Staphylococcus epidermidis. Put plainly: Antibacterial activity against Staphylococcus epidermidis after 18 hrs by broth microdilution method. It counts as functional.
Assay [25] relates to Staphylococcus epidermidis. Put plainly: Bactericidal activity against Staphylococcus epidermidis after overnight incubation. The class given is functional.
Assay [26] concerns Enterococcus faecalis. Description: Antibacterial activity against vancomycin and teicoplanin-sensitive Enterococcus faecalis ATCC 29212 after 18 hrs by broth microdilution method. It counts as functional. The conditions noted are these: ATCC 29212, 18 h.
The test system of assay [27] is Enterococcus faecalis. Description: Bactericidal activity against vancomycin and teicoplanin-sensitive Enterococcus faecalis ATCC 29212 after overnight incubation. The class given is functional.
Assay [28] deals with Enterococcus faecalis. Description: Antibacterial activity against vancomycin-resistant and teicoplanin-sensitive Enterococcus faecalis ATCC 51299 harboring vanB gene after 18 hrs by broth microdilution method. The class given is functional. The conditions noted are these: ATCC 51299, 18 h.
Assay [29] relates to Enterococcus faecalis. Put plainly: Bactericidal activity against vancomycin-resistant and teicoplanin-sensitive Enterococcus faecalis ATCC 51299 harboring vanB gene after overnight incubation. It counts as functional.
[30] abbreviates: Influenza A virus, A/Puerto Rico/8/1934(H1N1).

Values after ≈ are worked out from the molar mass of the structure shown. Active and inactive are the calls of the source. Where only a bound is given, the exact number is not on record here.

For orientation: EC50 means the concentration giving half of the maximal effect. On to `NC12CC3CC(CC(C3)C1)C2` [AMANTADINE], for which the EC50 in assay [1] (setting [30]) was 45 µM; in assay [2] it was 35 µM; in [3], 0.8 µM; in [4], 0.4 µM. Besides, the inhibition result in assay [5] and in [6] was “inactive” throughout.
As for `CN[C@H](CC(C)C)C(=O)N[C@H]1C(=O)N[C@@H](CC(N)=O)C(=O)N[C@H]2C(=O)N[C@H]3C(=O)N[C@H](C(=O)N[C@H](C(=O)O)c4cc(O)cc(O)c4-c4cc3ccc4O)[C@H](O[C@H]3C[C@](C)(N)[C@@H](O)[C@H](C)O3)c3ccc(c(Cl)c3)Oc3cc2cc(c3O[C@@H]2O[C@H](CO)[C@@H](O)[C@H](O)[C@H]2O[C@H]2C[C@](C)(NCc3ccc(-c4ccc(Cl)cc4)cc3)[C@@H](O)[C@H](C)O2)Oc2ccc(cc2Cl)[C@H]1O` [ORITAVANCIN], in assay [7], the MIC was below 1 µg/mL.
`NC(=O)c1ncn([C@@H]2O[C@H](CO)[C@@H](O)[C@H]2O)n1` [RIBAVIRIN]: the EC50 in assay [1] was 9 µM; in assay [2] it was 9.7 µM; in assay [3], 9 µM; in assay [4] it was 6 µM; in [8], 9 µM; in [9], 3.6 µM.
Consider `CC(N)C12CC3CC(CC(C3)C1)C2` (stereo unspecified) [RIMANTADINE], for which the EC50 came to 10 µM in [1] (setting [30]), 13 µM in assay [2], 0.1 µM in [3] and 0.2 µM in assay [4]. Further, the inhibition entry in [5] and in assay [6] was “inactive” throughout.
Turning to `COC(=O)[C@@H]1NC(=O)[C@H]2NC(=O)[C@H](NC(=O)[C@@H]3NC(=O)[C@H]4NC(=O)[C@@H](Cc5ccc(c(Cl)c5)Oc5cc3cc(c5O)Oc3ccc(cc3Cl)[C@H]2O[C@@H]2O[C@H](CO)[C@@H](O)[C@H](O)[C@H]2NC(C)=O)NC(=O)[C@H](N=[N+]=[N-])c2ccc(O)c(c2)Oc2cc(O)cc4c2)c2ccc(O)c(c2)-c2c(O)cc(O)cc21`, the MIC in assay [10] was found to be 16 µg/mL (≈ 11.1 µM); in assay [16], 8 µg/mL (≈ 5.55 µM); in [18], 4 µg/mL (≈ 2.77 µM); in assay [20], 4 µg/mL (≈ 2.77 µM); in assay [22], 8 µg/mL (≈ 5.55 µM); in assay [24], 4 µg/mL (≈ 2.77 µM). The MIC in [26] and in assay [28] was 16 µg/mL (≈ 11.1 µM) throughout. Besides, the MBC turned out to be 256 µg/mL (≈ 178 µM) in assay [11]; 8 µg/mL (≈ 5.55 µM) in [17]; 8 µg/mL (≈ 5.55 µM) in assay [19]; 8 µg/mL (≈ 5.55 µM) in assay [21]; 8 µg/mL (≈ 5.55 µM) in assay [23]; 4 µg/mL (≈ 2.77 µM) in [25]. Besides, the MBC in assay [27] and in assay [29] was 256 µg/mL (≈ 178 µM) throughout. Further, the inhibition entry in assay [12], in assay [13], in assay [14], in [15], in assay [5] and in assay [6] was “inactive” throughout.
